What was measured:
A2780 [1] = experiment: Inhibitory concentration against cisplatin-resistant A2780 human ovarian adenocarcinoma cell line; type: functional, cell-based
Outline: (§1)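 Cells kept in RPMI1640 with 10% fetal calf serum, 2 mM L-glutamine and 1% antibiotics at 37 °C, 5% CO2. Cp8 subline was derived by chronic cisplatin exposure. 1 × 10^3 cells/well grew 24 h, then were exposed to 0-500 µM final for 120 h (DMSO ≤0.1% final). MTT was read after 3 h, A570. Run three times in quadruplicate. IC50 from nonlinear regression; mean ± SE.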

A2780 [2] = experiment: Inhibitory concentration against human A2780 ovarian adenocarcinoma cell line; type: functional, cell-based; outline: as §1

| IC50 (A2780 [1]) [µM] | IC50 (A2780 [2]) [µM] | Substance |
| --- | --- | --- |
| 123 | 7.66 | CARBOPLATIN |
| 45 | 1.37 | CISPLATIN |
| 118 | 5.55 | DICHLORO(ETHYLENEDIAMINE) PLATINUM (II) |
| 6.62 | 0.48 | OXALIPLATIN |
